Laboratory results as given in BindingDB's records for doi:10.1021/jm0504454 (Sapienza University of Rome, 2005).

Target: RNA-directed RNA polymerase (UniProt O39930)
Experiment: Inhibitory concentration against NS5B HCV polymerase using [alpha-32P]UTP as radioligand (30 degree C for 2 h, at pH 7.5 with Tris-HCl buffer)
Method in brief: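 Recombinant HCV RdRp (1 nM) in 20 mM Tris-HCl pH 7.5, 5 mM MgCl2, 1 mM DTT, 1 mM EDTA, RNase inhibitor, 50 µg/mL actinomycin D, 10 µg/mL RNA template, 0.5 mM ATP/CTP/GTP, [α-32P]UTP, limiting nucleotide 10 µM. 30 °C, 2 h; proteinase K stop, extraction, urea-PAGE, phosphorimaging. IC50s rescaled by a reference inhibitor's measured/literature IC50 ratio.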

RNA-directed RNA polymerase, sequence (O39930 whole entry): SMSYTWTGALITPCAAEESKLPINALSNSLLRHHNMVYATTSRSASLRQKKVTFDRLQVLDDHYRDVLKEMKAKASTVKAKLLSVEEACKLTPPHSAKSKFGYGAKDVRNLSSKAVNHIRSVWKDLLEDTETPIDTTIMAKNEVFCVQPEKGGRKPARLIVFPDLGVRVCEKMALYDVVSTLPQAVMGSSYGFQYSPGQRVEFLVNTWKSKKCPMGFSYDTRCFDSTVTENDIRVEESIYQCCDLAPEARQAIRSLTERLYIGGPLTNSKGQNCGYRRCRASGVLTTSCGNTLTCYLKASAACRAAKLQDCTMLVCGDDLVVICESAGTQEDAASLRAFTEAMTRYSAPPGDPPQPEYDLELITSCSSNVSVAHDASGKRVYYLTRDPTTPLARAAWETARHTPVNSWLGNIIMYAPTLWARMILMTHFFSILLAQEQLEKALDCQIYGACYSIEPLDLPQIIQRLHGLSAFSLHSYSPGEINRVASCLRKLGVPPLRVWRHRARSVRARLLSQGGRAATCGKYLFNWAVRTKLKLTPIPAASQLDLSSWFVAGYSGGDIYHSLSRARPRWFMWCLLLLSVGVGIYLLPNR

Row | Compound | IC50 [µM]
1 | O=C(O)C(=O)CC(=O)c1cc(I)cn1Cc1ccc(F)cc1 [(Z)-4-[1-(4-Fluoro-benzyl)-4-iodo-1H-pyrrol-2-yl]-2-hydroxy-4-oxo-but-2-enoic acid] | 18
2 | O=C(C=Cc1cccn1Cc1cccc(F)c1)CC(=O)C(=O)O [(Z)-6-[1-(3-Fluoro-benzyl)-1H-pyrrol-2-yl]-2-hydroxy-4-oxo-hexa-2,5-dienoic acid] | 18
3 | O=C(O)C(=O)CC(=O)c1cccc(Oc2ccccc2)c1 | 19
4 | O=C(O)C(=O)CC(=O)c1cccc(-c2ccccc2)c1 | 28
5 | O=C(O)C(=O)CC(=O)c1cccn1Cc1ccc2ccccc2c1 [(Z)-2-Hydroxy-4-(1-naphthalen-2-ylmethyl-1H-pyrrol-2-yl)-4-oxo-but-2-enoic acid] | 13
6 | Cn1cc(C(=O)c2ccc(F)cc2)cc1C=CC(=O)CC(=O)C(=O)O [(Z)-6-[4-(4-Fluoro-benzoyl)-1-methyl-1H-pyrrol-2-yl]-2-hydroxy-4-oxo-hexa-2,5-dienoic acid] | 16
7 | Cc1cc(C)c(C(=O)CC(=O)C(=O)O)s1 [(Z)-4-(3,5-Dimethyl-thiophen-2-yl)-2-hydroxy-4-oxo-but-2-enoic acid] | 8.2
8 | O=C(O)C(=O)CC(=O)c1cccc(OCc2cccc(Oc3ccccc3)c2)c1 [(Z)-2-Hydroxy-4-oxo-4-[3-(3-phenoxy-benzyloxy)-phenyl]-but-2-enoic acid] | 50
9 | O=C(O)C(=O)CC(=O)c1cccc(OCc2ccc(-c3ccccc3)cc2)c1 [(Z)-4-[3-(Biphenyl-4-ylmethoxy)-phenyl]-2-hydroxy-4-oxo-but-2-enoic acid] | 50
10 | O=C(O)C(=O)CC(=O)c1ccco1 | 50
11 | O=C(O)C(=O)CC(=O)c1cccn1Cc1ccc(O)cc1 [(Z)-2-Hydroxy-4-[1-(4-hydroxy-benzyl)-1H-pyrrol-2-yl]-4-oxo-but-2-enoic acid] | 13
12 | N#Cc1cccc(Cl)c1COc1cc(O)cc(C(=O)CC(=O)C(=O)O)c1 [(Z)-4-[3-(2-Chloro-6-cyano-benzyloxy)-5-hydroxy-phenyl]-2-hydroxy-4-oxo-but-2-enoic acid] | 0.1
13 | O=C(O)C(=O)CC(=O)c1ccc(N2CCCCC2)s1 [(Z)-2-Hydroxy-4-oxo-4-(5-piperidin-1-yl-thiophen-2-yl)-but-2-enoic acid] | 8.2
14 | O=C(O)C(=O)CC(=O)c1ccsc1Cc1ccc(F)cc1 [(Z)-4-[2-(4-Fluoro-benzyl)-thiophen-3-yl]-2-hydroxy-4-oxo-but-2-enoic acid] | 18
15 | O=C(O)C(=O)CC(=O)c1cccc(NC(=O)C(=O)O)c1 [(Z)-2-Hydroxy-4-[3-(oxalyl-amino)-phenyl]-4-oxo-but-2-enoic acid] | 19
16 | COc1ccc(Cn2cccc2C=CC(=O)CC(=O)C(=O)O)cc1 | 16
17 | Cc1ccccc1Cn1cccc1C=CC(=O)CC(=O)C(=O)O [(Z)-6-[1-((E)-obenzyl)-1H-Pyrrol-2-yl]-2-hydroxy-4-oxo-hexa-2,5-dienoic acid] | 18
18 | N#CCCCCn1cccc1C(=O)CC(=O)C(=O)O [(Z)-4-[1-(4-Cyano-butyl)-1H-pyrrol-2-yl]-2-hydroxy-4-oxo-but-2-enoic acid] | 13
19 | Cc1ccc(Cn2cccc2C=CC(=O)CC(=O)C(=O)O)cc1 | 28
20 | O=C(C=Cc1c[nH]c2ccc(Cl)cc12)CC(=O)C(=O)O [(Z)-6-((E)-5-Chloro-1H-indol-3-yl)-2-hydroxy-4-oxo-hexa-2,5-dienoic acid] | 18
